Measured values taken from ChEMBL document CHEMBL1138493, “Synthesis and modeling of new benzofuranone histone deacetylase inhibitors that stimulate tumor suppressor gene expression” (J Med Chem, 2009).
Calls of active or inactive are those of the source. The rule behind the calls is not given here.

Experiments:
[1] = tested on: NCI-H661; assay: Antiproliferative activity against human NCI-H661 cells after 48 hrs by XTT assay; format: functional, cell-based; settings: NCI-H661, 48 h
[2] = tested on: NCI-H661; assay: Increase in E-cadherin mRNA expression in human NCI-H661 cells at 300 nM by qRT-PCR relative to control; format: functional
[3] = tested on: NCI-H661; assay: Increase in semaphoring 3F mRNA expression in human NCI-H661 cells at 300 nM by qRT-PCR relative to control; format: functional
[4] = biological target: Histone deacetylase (Homo sapiens) (UniProt Q13547+O15379+Q9UBN7+Q92769+Q9UQL6+Q8WUI4+Q9BY41+Q96DB2+P56524+Q9UKV0+Q969S8); assay: Inhibition of HDAC in human NCI-H661 cells assessed as induction of histone H4 acetylation at 3 uM after 6 hrs by Western blot analysis; format: cell-based
Procedure, shortened: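 NCI-H661 cells exposed to compound for 6 h, then lysed and probed by Western blot for acetylated histone H4, with tubulin acetylation blotted alongside. Blots shown are representative of three independent experiments.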

SMILES	IC50 [1] [nM]	fold change (FC) [2]	fold change (FC) [3]	Activity [4]
CC(/C=C/C(=O)NO)=C\[C@@H](C)C(=O)c1ccc(N(C)C)cc1 [TRICHOSTATIN]	100	50	4	
CC(/C=C/C(=O)NO)=C\C1(C)Oc2ccccc2C1=O (centres undefined)				Active
